Data taken from ChEMBL document CHEMBL1938233, “2-Oxo-N-aryl-1,2,3,4-tetrahydroquinoline-6-sulfonamides as activators of the tumor cell specific M2 isoform of pyruvate kinase” (Bioorg Med Chem Lett, 2011).
Active and inactive are the calls of the source. The rule behind the calls is not given here.

Key:
Pyruvate kinase PKM [1] = biological target: T1, Pyruvate kinase PKM (Homo sapiens, UniProt P14618); assay: Activation of human PKM2 assessed as ATP product formation after 1 hr by luminescent pyruvate kinase-luciferase coupled assay
Outline: (§1)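 Luminescent pyruvate kinase–luciferase coupled assay. AC50 is the mean of three separate experiments. Maximum response is % activation at 57 μM compound, normalized as described in the supporting information.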

Pyruvate kinase PKM [2] = biological target: T1, Pyruvate kinase PKM; assay: Activation of human PKM2 assessed as ATP product formation at 57 uM after 1 hr by luminescent pyruvate-kinase luciferase coupled assay; outline: as §1
Target sequence in this assay (P14618 2-531 limits assumed): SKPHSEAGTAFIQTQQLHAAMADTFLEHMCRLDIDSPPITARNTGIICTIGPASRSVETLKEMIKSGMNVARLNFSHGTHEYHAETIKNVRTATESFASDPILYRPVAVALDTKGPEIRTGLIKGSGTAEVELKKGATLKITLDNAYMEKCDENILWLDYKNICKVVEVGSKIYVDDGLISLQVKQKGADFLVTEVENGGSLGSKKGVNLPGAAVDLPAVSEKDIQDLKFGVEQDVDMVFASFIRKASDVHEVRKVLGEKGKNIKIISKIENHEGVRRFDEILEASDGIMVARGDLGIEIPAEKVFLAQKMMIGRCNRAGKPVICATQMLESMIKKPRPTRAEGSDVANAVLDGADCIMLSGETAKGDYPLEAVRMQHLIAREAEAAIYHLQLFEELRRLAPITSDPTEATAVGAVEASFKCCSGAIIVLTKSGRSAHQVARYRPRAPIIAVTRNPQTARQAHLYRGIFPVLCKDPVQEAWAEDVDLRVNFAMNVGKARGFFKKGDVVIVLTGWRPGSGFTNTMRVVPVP

Pyruvate kinase PKM [3] = biological target: T1, Pyruvate kinase PKM; assay: Activation of human PKM2 assessed as ATP product formation at 57 µM after 1 hr by luminescent pyruvate kinase-luciferase coupled assay
Target sequence in this assay (P14618 2-531 limits assumed): as above

Liver microsomes = assay: Half life in human liver microsomes at 2 uM after 2 mins by LC/MS/MS analysis; format: ADME, Microsome
[4] = Apparent permeability from apical to basolateral side of human Caco2 cells at pH 7.4 after 2 hrs by LC/MS/MS analysis; format: ADME, cell-based; settings: Caco-2, pH 7.4
Liver = assay: Half life in mouse liver microsomes at 2 uM after 2 mins by LC/MS/MS analysis; format: ADME, Microsome
[5] = Apparent permeability from basolateral to apical side of human Caco2 cells at pH 7.4 after 2 hrs by LC/MS/MS analysis; format: ADME, cell-based; settings: Caco-2, pH 7.4
[6] = biological target: Pyruvate kinase PKLR (Homo sapiens) (UniProt P30613); assay: Activation of PKLR assessed as ATP product formation at 57.5 uM after 1 hr by luminescent pyruvate kinase-luciferase coupled assay
Caco-2 = assay: Efflux ratio of permeability from basolateral to apical side over apical to basolateral side in human Caco2 cells at pH 7.4 after 2 hrs by LC/MS/MS analysis; settings: caco-2, pH 7.4, 2 h

Pyruvate kinase PKLR (Homo sapiens), sequence (P30613 whole entry, looked up): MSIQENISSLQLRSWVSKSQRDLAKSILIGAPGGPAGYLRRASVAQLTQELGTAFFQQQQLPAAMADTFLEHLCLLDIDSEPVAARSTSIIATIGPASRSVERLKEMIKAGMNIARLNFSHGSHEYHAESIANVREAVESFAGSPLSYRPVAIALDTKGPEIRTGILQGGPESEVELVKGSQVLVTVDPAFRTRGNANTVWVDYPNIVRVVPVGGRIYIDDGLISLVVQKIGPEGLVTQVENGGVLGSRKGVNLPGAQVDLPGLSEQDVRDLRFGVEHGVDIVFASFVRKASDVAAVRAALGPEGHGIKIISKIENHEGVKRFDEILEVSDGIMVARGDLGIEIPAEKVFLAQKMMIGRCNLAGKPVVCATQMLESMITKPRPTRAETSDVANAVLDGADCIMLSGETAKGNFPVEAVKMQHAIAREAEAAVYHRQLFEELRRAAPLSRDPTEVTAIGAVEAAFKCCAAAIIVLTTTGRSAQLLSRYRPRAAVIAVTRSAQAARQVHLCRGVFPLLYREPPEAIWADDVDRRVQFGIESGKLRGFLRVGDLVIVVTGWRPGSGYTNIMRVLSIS

Structure (SMILES) | Emax (Pyruvate kinase PKM [2]) | Emax (Pyruvate kinase PKM [3]) | other results
Cc1ccc(NS(=O)(=O)c2cc(N[C@@H](C)CO)cc3c2NC(=O)CC3)cc1Cl |  |  | Activity (Pyruvate kinase PKM [1]): inactive
O=C1CCc2cc(S(=O)(=O)Nc3cccc(Cl)c3)ccc2N1 | 104% |  | EC50 (Pyruvate kinase PKM [1]): 410 nM
Cc1ccc(NS(=O)(=O)c2ccc3c(c2)CCC(=O)N3)cc1Cl | 104% |  | EC50 (Pyruvate kinase PKM [1]): 100 nM
O=C1CCc2cc(S(=O)(=O)Nc3cccc(-c4ccccc4)c3)ccc2N1 | inactive |  | 
Cc1ccc(NS(=O)(=O)c2ccc3c(c2)CCC(=O)N3)cc1F | 138% |  | 
Cc1cc(NS(=O)(=O)c2cc3c(cc2F)NC(=O)CC3)ccc1F |  | 92% | 
Cc1ccc(NS(=O)(=O)c2cc3c(cc2N[C@H](C)CO)NC(=O)CC3)cc1C |  | 108% | EC50 (Pyruvate kinase PKM [1]): 880 nM
O=C1CCc2cc(S(=O)(=O)Nc3ccc(F)cc3)ccc2N1 | 84% |  | 
Cc1ccc(NS(=O)(=O)c2cc3c(cc2N2CCC(N(C)C)C2)NC(=O)CC3)cc1C (racemic) |  | inactive | 
CC(=O)N1CCc2cc(S(=O)(=O)Nc3ccc(C)c(C)c3)ccc21 |  | 96% | 
Cc1ccc(NS(=O)(=O)c2cc3c(cc2NC(C)C)NC(=O)CC3)cc1C |  | 123% | 
Cc1cc(NS(=O)(=O)c2ccc3c(c2)CCC(=O)N3)ccc1Cl | 121% |  | 
Cc1ccc(NS(=O)(=O)c2ccc3c(c2)CC(=O)N3)cc1C |  | 57% | 
Cc1cc(NS(=O)(=O)c2cc3c(cc2F)NC(=O)CC3)ccc1Cl |  | 93% | 
C[C@@H](CO)Nc1cc2c(cc1S(=O)(=O)Nc1ccc(F)c(Cl)c1)CCC(=O)N2 |  | 92% | t1/2 (Liver microsomes): 78.8 min; Papp A→B at 2 h [4]: 1.61 ×10⁻⁶ cm/s; t1/2 (Liver): 36.3 min; Papp B→A at 2 h [5]: 17.5 ×10⁻⁶ cm/s; Activity [6]: < 25%; Ratio (Caco-2): 10.91
O=C1CCc2cc(S(=O)(=O)Nc3ccc4ccccc4c3)ccc2N1 | 121% |  | 
Cc1ccc(NS(=O)(=O)c2cc3c(cc2N(C)C)NC(=O)CC3)cc1C |  | 129% | t1/2 (Liver microsomes): 19.4 min; t1/2 (Liver): 21.7 min
Cc1ccc(NS(=O)(=O)c2cc3c(cc2N2CCCCC2)NC(=O)CC3)cc1C |  | 47% | 
Cc1ccc(NS(=O)(=O)c2cc3c(cc2N(C)C)CCC(=O)N3)cc1C |  | 106% | 
Cc1ccc(NS(=O)(=O)c2cc3c(cc2Cl)CCC(=O)N3)cc1Cl |  | 109% | 
Cc1ccc(NS(=O)(=O)c2cc3c(cc2F)NC(=O)CC3)cc1C |  | 101% | t1/2 (Liver microsomes): 16.5 min; t1/2 (Liver): 34.3 min
Cc1ccc(NS(=O)(=O)c2ccc3c(c2)NC(=O)CO3)cc1C |  | 81% | 
Cc1ccc(NS(=O)(=O)c2cc3c(cc2NCC(C)(C)O)NC(=O)CC3)cc1C |  | 83% | 
Cc1ccc(NS(=O)(=O)c2ccc3c(c2)CCCC(=O)N3)cc1C |  | 88% | 
O=C1CCc2cc(S(=O)(=O)Nc3cccnc3)ccc2N1 | inactive |  | 

Structure (SMILES) | Emax (Pyruvate kinase PKM [2]) | Emax (Pyruvate kinase PKM [3]) | other results
Cc1ccc(NS(=O)(=O)c2ccc3c(c2)CCC(=O)N3)cc1 | 102% |  | 
Cc1ccc(NS(=O)(=O)c2cc3c(cc2N[C@@H](C)CO)CCC(=O)N3)cc1Cl |  | 54% | 
Cc1ccc(NS(=O)(=O)c2cccc(C(=O)O)c2)cc1C |  | inactive | 
Cc1ccc(NS(=O)(=O)c2cc3c(cc2Cl)NC(=O)CO3)cc1C |  | 80% | 
Cc1ccc(NS(=O)(=O)c2ccc(N3CCCC3=O)cc2)cc1C |  | 60% | 
CNc1cc2c(cc1S(=O)(=O)Nc1ccc(C)c(C)c1)CCC(=O)N2 |  | 102% | t1/2 (Liver microsomes): 19.7 min; t1/2 (Liver): 19.1 min
O=C1CCc2cc(S(=O)(=O)Nc3ccc4c(c3)OCCO4)ccc2N1 | 100% |  | 
Cc1ccc(NS(=O)(=O)c2ccc3c(c2)N(C)CCO3)cc1C |  | 81% | 
Cc1ccc(NS(=O)(=O)c2cc3c(cc2-c2ccccc2)NC(=O)CO3)cc1C |  | inactive | 
O=C1CCc2cc(S(=O)(=O)Nc3ccc(Cl)cc3)ccc2N1 | 106% |  | 
Cc1cc(NS(=O)(=O)c2ccc3c(c2)CCC(=O)N3)ccc1F | 128% |  | 
Cc1cc(NS(=O)(=O)c2cc3c(cc2N[C@@H](C)CO)NC(=O)CC3)ccc1F |  | 95% | 
Cc1ccc(NS(=O)(=O)c2cc3c(cc2C)NC(=O)CO3)cc1C |  | 111% | 
COc1ccc(S(=O)(=O)Nc2ccc(C)c(C)c2)cc1 |  | 53% | 
Cc1ccc(NS(=O)(=O)c2ccc(F)cc2)cc1C |  | inactive | 
Cc1ccc(NS(=O)(=O)c2cc(Br)cc3c2NC(=O)CC3)cc1Cl |  |  | Activity (Pyruvate kinase PKM [1]): inactive
Cc1ccccc1NS(=O)(=O)c1ccc2c(c1)CCC(=O)N2 | 94% |  | 
O=C1CCc2cc(S(=O)(=O)Nc3ccc(F)c(Cl)c3)ccc2N1 | 123% |  | EC50 (Pyruvate kinase PKM [1]): 290 nM
O=C1CCc2cc(S(=O)(=O)Nc3cccc(C(F)(F)F)c3)ccc2N1 | 109% |  | 
O=C1CCc2cc(S(=O)(=O)Nc3ccc(Cl)c(Cl)c3)ccc2N1 | 95% |  | 
Cc1ccc(NS(=O)(=O)c2cc3c(cc2Cl)CCC(=O)N3)cc1C |  | 92% | 
Cc1ccc(NS(=O)(=O)c2cc3c(cc2N2CCCC2)NC(=O)CC3)cc1C |  | 123% | 
COc1ccc(NS(=O)(=O)c2ccc3c(c2)CCC(=O)N3)cc1 | 85% |  | 
Cc1ccc(NS(=O)(=O)c2cc3c(cc2Br)CCC(=O)N3)cc1Cl |  | 51% | EC50 (Pyruvate kinase PKM [1]): 7430 nM
COc1cccc(NS(=O)(=O)c2ccc3c(c2)CCC(=O)N3)c1 | 115% |  | 

Structure (SMILES) | Emax (Pyruvate kinase PKM [2]) | Emax (Pyruvate kinase PKM [3]) | other results
Cc1cccc(NS(=O)(=O)c2ccc3c(c2)CCC(=O)N3)c1 | 101% |  | EC50 (Pyruvate kinase PKM [1]): 250 nM
CC(=O)Nc1cccc(S(=O)(=O)Nc2ccc(C)c(C)c2)c1 |  | 58% | 
Cc1ccc(NS(=O)(=O)c2ccc3c(c2)oc(=O)n3C)cc1C |  | 95% | 
Cc1ccc(NS(=O)(=O)c2cc3c(cc2/C=C/c2ccccc2)NC(=O)CO3)cc1C |  | inactive | 
O=C1CCc2cc(S(=O)(=O)Nc3ccccc3F)ccc2N1 | 95% |  | 
Cc1ccc(NS(=O)(=O)c2cc3c(cc2Br)CCC(=O)N3)cc1C |  | 52% | EC50 (Pyruvate kinase PKM [1]): 6600 nM
CC(=O)N1CCCc2cc(S(=O)(=O)Nc3ccc(C)c(C)c3)ccc21 |  | 76% | 
Cc1ccc(NS(=O)(=O)c2cc3c(cc2F)NC(=O)CC3)cc1Cl |  | 112% | t1/2 (Liver microsomes): 22.9 min; Papp A→B at 2 h [4]: 6.22 ×10⁻⁶ cm/s; t1/2 (Liver): 54.1 min; Papp B→A at 2 h [5]: 6.24 ×10⁻⁶ cm/s; Ratio (Caco-2): 1
Cc1ccc(NS(=O)(=O)c2ccc3ccccc3c2)cc1C |  | 69% | 
Cc1ccc(NS(=O)(=O)c2ccc3c(c2)CC(=O)N3C)cc1C |  | 119% | 
Cc1ccc(NS(=O)(=O)c2cc(N[C@@H](C)CO)cc3c2NC(=O)CC3)cc1C |  |  | Activity (Pyruvate kinase PKM [1]): inactive
Cc1ccc(NS(=O)(=O)c2ccc3c(c2)CCC(C)(C)O3)cc1C |  | 62% | 
Cc1ccc(NS(=O)(=O)c2cccc(Cl)c2)cc1C |  | 71% | 
CC(=O)Nc1ccc(S(=O)(=O)Nc2ccc(C)c(C)c2)cc1 |  | < 40% | 
Cc1ccc(NS(=O)(=O)c2ccc3[nH]c(=O)[nH]c3c2)cc1C |  | inactive | 
CCN(CC)c1cc2c(cc1S(=O)(=O)Nc1ccc(C)c(C)c1)CCC(=O)N2 |  | 106% | 
Cc1ccc(NS(=O)(=O)c2cc3c(cc2N[C@@H](C)CO)NC(=O)CC3)cc1C |  | 116% | EC50 (Pyruvate kinase PKM [1]): 170 nM
O=C1CCc2cc(S(=O)(=O)Nc3ccc4ncccc4c3)ccc2N1 | inactive |  | 
Cc1ccc(NS(=O)(=O)c2cc(Br)cc3c2NC(=O)CC3)cc1C |  |  | Activity (Pyruvate kinase PKM [1]): inactive
O=C1CCc2cc(S(=O)(=O)Nc3ccncc3)ccc2N1 | inactive |  | 
Cc1ccc(NS(=O)(=O)c2cc3c(cc2NCCO)NC(=O)CC3)cc1C |  | 132% | 
O=C1CCc2cc(S(=O)(=O)Nc3cccc(F)c3)ccc2N1 | 101% |  | EC50 (Pyruvate kinase PKM [1]): 790 nM
O=C1CCc2cc(S(=O)(=O)Nc3ccc4c(c3)CCC4)ccc2N1 | 73% |  | 
COc1cccc(Cn2ncc3c4sc([S+](C)[O-])cc4n(C)c3c2=O)c1 (configuration not stated) |  |  | EC50 (Pyruvate kinase PKM [1]): 73 nM
Cc1ccc(NS(=O)(=O)c2ccc3c(ccn3C)c2)cc1C |  | 47% | EC50 (Pyruvate kinase PKM [1]): 19900 nM
